Data set [1] concerns Cancer Cell Lines (A549, OE21, Hs683, U373, SKMEL, B16F10). The experiment in a line: MTT colorimetric assay, mean over six cancer cell lines. In kind it is cell-based. Particulars: read-out: IC50 In Vitro Growth Inhibitory Values, Cancer Cell Lines, Mean ± SEM. A general note: Tetrazolium dyes change colour on reduction, which living cells bring about.
Data set [2] relates to Normal Cell Lines (Wi38, WS1, NHDF). Nature of the data set: MTT colorimetric assay, mean over three normal cell lines. The following applies: read-out: IC50 In Vitro Growth Inhibitory Values, Normal Cell Lines, Mean ± SEM. Format: cell-based.
In data set [3] the test system is cancer versus normal cell lines. Nature of the data set: In vitro therapeutic ratio, cancer versus normal cell lines. Format: cell-based. An outline of the steps: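 MTT colorimetric growth assay on human cancer and normal cell lines. Cells were plated for 24 h at 10,000 to 40,000 cells/mL, depending on cell type, then cultured 72 h with or without test compound. Formazan from mitochondrial MTT reduction was read at 570 nm (reference 630 nm), in sextuplicate. The ratio compares MTT growth-inhibitory IC50 between normal and cancer cells.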

Data set [4] has as its system SKMEL-28 melanoma cells. The experiment in a line: MTT colorimetric assay, in vitro growth inhibition. In kind it is cell-based, human.
In data set [5] the test system is U373 GBM cells. Nature of the data set: Quantitative videomicroscopy: cell growth. Format: cell-based, human. The following applies: 5 μM, 72 h.
The test system of data set [6] is healthy mice. The experiment in a line: Chronic maximal tolerated dose in healthy mice. The following applies: i.v. 5, 10, 20, 40 and 80 mg/kg once a day during 5 consecutive days; 28 days. In kind it is in vivo, mouse.
Data set [7] concerns CYP3A4. The following applies: cited from earlier work.
Data set [8] deals with U373 GBM cells. The experiment in a line: Actin cytoskeleton organization by computer-assisted fluorescence microscopy. In kind it is cell-based, human. Particulars: 5 μM for 6 hrs.
Data set [9] deals with A549 NSCLC cells. The experiment in a line: Soft-agar colony formation, anchorage-independent culture. Format: cell-based, human. The following applies: between 0.5 (p < 0.05) and 5 (p < 0.01) μM, 38 days.
For data set [10], the system named is A549 NSCLC cells. The experiment in a line: Quantitative videomicroscopy: cell growth. In kind it is cell-based, human. The following applies: 5 μM, 72 h.
Data set [11] has as its system U373 GBM cells. Nature of the data set: Flow cytometry, annexin V / propidium iodide staining. Format: cell-based, human. Particulars: 72 hrs. Background: A flow cytometer gives signals particle by particle.
For data set [12], the system named is Hs683 anaplastic oligodendroglioma cells. The experiment in a line: MTT colorimetric assay, in vitro growth inhibition. Format: cell-based, human.
Data set [13] deals with U373 glioblastoma (GBM) cells. The experiment in a line: MTT colorimetric assay, in vitro growth inhibition. Format: cell-based, human. The following applies: 72 h.
Data set [14] relates to A549 non-small-cell-lung cancer (NSCLC) cells. Nature of the data set: MTT colorimetric assay, in vitro growth inhibition. In kind it is cell-based, human.
The subject of data set [15] is OE21 esophageal cancer cells. Nature of the data set: MTT colorimetric assay, in vitro growth inhibition. In kind it is cell-based, human.
Data set [16] deals with B16F10 melanoma cells. The experiment in a line: MTT colorimetric assay, in vitro growth inhibition. Format: cell-based, mouse.
The subject of data set [17] is MCF-7 breast cancer cells. Nature of the data set: Flow cytometry, annexin V / propidium iodide staining. Particulars: 1 μM for 72 hrs, positive control. In kind it is cell-based, human.
For data set [18], the system named is glioma cells, which display resistance to proapoptotic stimuli. The following applies: 1 μM; cited from earlier work.
[19] abbreviates: read-out: In Vitro IC50 Growth Inhibitory Values, SKMEL, MTT, 72 h, concentrations of up to 10 μM.
The mark [20] stands for this setting: read-out: In Vitro IC50 Growth Inhibitory Values, Hs683, MTT, 72 h, concentrations of up to 10 μM.
Setting [21] is: read-out: In Vitro IC50 Growth Inhibitory Values, U373, MTT, concentrations of up to 10 μM.
[22] abbreviates: read-out: In Vitro IC50 Growth Inhibitory Values, A549, MTT, 72 h, concentrations of up to 10 μM.
Where [23] appears, read: read-out: In Vitro IC50 Growth Inhibitory Values, OE21, MTT, 72 h, concentrations of up to 10 μM.
Setting [24] is: read-out: In Vitro IC50 Growth Inhibitory Values, B16F10, MTT, 72 h, concentrations of up to 10 μM.

Each structure is given as a SMILES string. Where two headings read alike, the source gives them in different places.

Usually IC50 stands for the point on the concentration scale where inhibition reaches its midpoint.

Regarding `COc1cc2c(cc1O)[C@@H]1[C@H](O)[C@@H](O)C=C3CCN(C2)[C@H]31` [compound 18, (1S,2S,11bS,11cS)-1,2,10-triol-2,4,5,7,11b,11c-hexahydro-9-methoxy-1H-pyrrolo[3,2,1-de]phenanthridine], the IC50 in data set [1] is 9 ± 1.3 µM; in data set [2], 63.3 ± 7.3 µM. Moreover, the Therapeutic ratio in data set [3] (MTT IC50) came to 7.

For the compound `CC(=O)O[C@H]1[C@H]2c3cc4c(cc3CN3CCC(=C[C@@H]1OC(C)=O)[C@H]23)OCO4` [compound 3, (1S,2S,12bS,12cS)-1,2-Diol-2,4,5,7,12b,12c-hexahydro-1H-[1,3]dioxolo[4,5-j]pyrrolo[3,2,1-de]phenanthridine-1,2-diacetate], the IC50 in [4] (setting [19]) was greater than 10 µM.

For `O[C@H]1[C@H]2c3cc4c(cc3CN3CCC(=C[C@@H]1O)[C@H]23)OCO4` [compound 1, (1S,2S,12bS,12cS)-1,2-Diol,2,4,5,7,12b,12c-hexahydro-1H-[1,3]dioxolo[4,5-j]pyrrolo[3,2,1-de]phenanthridine], the “in vitro growth inhibitory activity based on global growth rate (GGR)” value in data set [5] and in [10] was “marked in vitro growth inhibitory activity” in each case. The “toxicity (body weight, death)” value in data set [6] is “no gross toxicity”. Also, the IC50 in data set [2] is greater than 100 µM. The CYP3A4 inhibitory activity entry in [7] is “no CYP3A4 inhibitory activity”. In [8], the “levels of polymerized actin” value is listed as “markedly increased the levels of polymerized actin”. In data set [9], the “colony formation on soft agar” value is “significantly impairs colony formation”. Further, the “pro-apoptotic effects (AV+ cells)” value in data set [11] (5 μM or 50 μM) is on record as “did not induce pro-apoptotic effects”. The “non-apoptotic cell death (AV-/PI+ cells)” value in data set [11] (50 μM) is listed as “induced non-apoptotic cell death”. The Therapeutic ratio in data set [3] (MTT IC50) is reported as greater than 15; in [3] (MTT IC50, listed as Lycorine), “at least 15”; in data set [3] (MTT IC50, listed as lycorine) it was 15.

With `CC(=O)O[C@H]1C=C2CCN3Cc4cc5c(cc4[C@H]([C@@H]1O)[C@@H]23)OCO5` [compound 5, (1S,2S,12bS,12cS)-1,2-Diol-2,4,5,7,12b,12c-hexahydro-1H-[1,3]dioxolo[4,5-j]pyrrolo[3,2,1-de]phenanthridine-2-acetate], the IC50 in data set [1] is 59.3 ± 8.2 µM; in [12] (Homo sapiens, Hs 683, 72 h, read-out: IC50 In Vitro Growth Inhibitory Values), 43 ± 2 µM; in [2] it was greater than 96.2 µM; in [13] (Homo sapiens, U373 MG, read-out: IC50 In Vitro Growth Inhibitory Values), 63.1 ± 4.1 µM; in [14] (Homo sapiens, A549, 72 h, read-out: IC50 In Vitro Growth Inhibitory Values), 47.6 ± 2.3 µM; in [15] (Homo sapiens, OE21, 72 h, read-out: IC50 In Vitro Growth Inhibitory Values), 77.4 ± 3.1 µM. For the same compound, the IC50 in data set [16] (Mus musculus, B16-F10, 72 h, read-out: IC50 In Vitro Growth Inhibitory Values) came out at 37.1 ± 2.8 µM. For the same compound, the Therapeutic ratio in data set [3] (MTT IC50) is reported as greater than 2.

With `O[C@H]1[C@H]2c3cc4c(cc3CN3CCC(=C[C@@H]1Cl)[C@H]23)OCO4` [compound 6, (1S,2S,12bS,12cS)-1-ol-2-Chloro-2,4,5,7,12b,12c-hexahydro-1H-[1,3]Dioxolo[4,5-j]pyrrolo[3,2,1-de]phenanthridine], in data set [2], the IC50 is greater than 72.7 µM. Besides, the Therapeutic ratio in data set [3] (MTT IC50) is recorded as greater than 11.

With `CC(=O)O[C@H]1[C@H]2c3cc4c(cc3CN3CC[C@@H](C[C@@H]1OC(C)=O)[C@H]23)OCO4` [compound 11, (1α,2β,12β)-1,2-Diol-9,10-[methylenebis(oxy)]-galanthan-diacetate], the IC50 in data set [12] (setting [20]), in data set [4] (setting [19]), in data set [13] (setting [21]), in [14] (setting [22]), in [15] (setting [23]) and in [16] (setting [24]) was greater than 10 µM throughout.

Regarding `C1=C2CCN3Cc4cc5c(cc4[C@H]([C@@H]4O[C@H]14)[C@@H]23)OCO5` [compound 14, (1α,2α)-3,12-didehydro-1,2-epoxy-9,10-[methylenebis(oxy)]-galanthan], the figures for the IC50 in [1] (mean of six cancer cell lines) and in data set [2] (mean of three normal cell lines) were 5.3 ± 1.2 µM and 24.9 ± 8.2 µM, respectively. In data set [3] (MTT IC50), the Therapeutic ratio amounted to 5.

Take `CC(=O)O[C@H]1[C@H]2c3cc4c(cc3CN3CC[C@H](C[C@@H]1OC(C)=O)[C@H]23)OCO4` [compound 9, (1S,2S,3aR,12bS,12cR)-1,2-Diol-2,3,3a,4,5,7,12b,12c-octahydro-1H-[1,3]dioxolo[4,5-j]pyrrolo[3,2,1-de]phenanthridine diacetate]: the IC50 in data set [12] (setting [20]), in data set [4] (setting [19]), in [13] (setting [21]), in [14] (setting [22]), in data set [15] (setting [23]) and in data set [16] (setting [24]) was greater than 10 µM throughout.

As for `O=C1N[C@@H]2C(=C[C@H](O)[C@@H](O)[C@H]2O)c2cc3c(c(O)c21)OCO3` [narciclasine], the “pro-apoptotic effects (AV/PI staining)” value in data set [17] is “induced significant pro-apoptotic effects”. In data set [18], the apoptosis induction entry is on record as “unable to induce apoptosis”. Besides, in data set [7], the CYP3A4 inhibitory activity result was “does”.

For the compound `COC1=C[C@@H]2CCN3Cc4cc5c(cc4[C@@H]([C@H]23)[C@@H]1O)OCO5` [compound 22, (1S,3aS,12bS,12cS)-1-ol-2-methoxy-3a,4,5,7,12b,12c-hexahydro-1H-[1,3]Dioxolo[4,5-j]pyrrolo[3,2,1-de]phenanthridine], the IC50 in data set [2] is greater than 99.2 µM. Also, in [3] (MTT IC50), the Therapeutic ratio is recorded as greater than 13.

Consider `c1cc2c3c(c1)-c1cc4c(cc1CN3CC2)OCO4` [compound 20, 4,5-dihydro-7H-[1,3]Dioxolo[4,5-j]pyrrolo[3,2,1-de]phenanthridine], for which the IC50 in [1] worked out at 11.6 ± 3.4 µM; in [4] (Homo sapiens, SK-MEL-28, 72 h, read-out: IC50 In Vitro Growth Inhibitory Values), 20.9 ± 1.2 µM. The Therapeutic ratio in data set [3] (MTT IC50) is reported as 2.

The record behind these values is publication PMC3205972 (Journal of medicinal chemistry, 2009).
